Source: ChEMBL document CHEMBL3997832, “Development of MBRI-001, a deuterium-substituted plinabulin derivative as a potent anti-cancer agent” (Bioorg Med Chem Lett, 2017)

Experiments:
Mus musculus [1] = experiment: Toxicity in nude mouse xenografted with human NCI-H460 cells assessed as decrease in body weight at 10 mg/kg, iv administered every 2 days for 21 days; format: organism-based; set-up: scale not given: the % may be the effect or the level left; conditions: in vivo
How it was run: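 NCI-H460 lung carcinoma xenografts in nude mice, with intravenous injection every two days over 21 consecutive days (legend: Q3D7). Body weights were recorded across the administration period as a toxicity read-out. Data given as mean ± SD.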

NCI-H460 [2] = experiment: Antitumor activity against human NCI-H460 cells xenografted in nude mouse assessed as tumor growth inhibition at 10 mg/kg, iv administered every 2 days for 21 days relative to vehicle-treated control; format: functional; conditions: read-out: TGI
How it was run: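 Nude mice bearing human NCI-H460 lung carcinoma xenografts, dosed by intravenous injection every two days for 21 consecutive days (legend states Q3D7), alongside vehicle controls. Tumor volumes were followed over the dosing period. At the end, tumors were excised and weighed, and inhibitory rates were calculated relative to vehicle. Data given as mean ± SD.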

Jurkat = experiment: Cytotoxicity against human Jurkat cells assessed as decrease in cell viability after 72 hrs by MTT assay; format: functional, cell-based
NCI-H460 [3] = experiment: Antitumor activity against human NCI-H460 cells xenografted in nude mouse assessed as tumor growth inhibition at 3 mg/kg, iv administered every 2 days for 21 days relative to vehicle-treated control; format: functional; conditions: read-out: TGI
How it was run: (§1)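 NCI-H460 xenografts in nude mice, dosed intravenously at 3, 6 or 12 mg/kg every two days for 21 consecutive days (Q3D7); docetaxel 10 mg/kg as positive control. Tumor volumes followed, tumors excised and weighed at end of dosing; inhibitory rate calculated versus vehicle group; mean ± SD.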

[4] = Observed AUC (0 to infinity) in Wistar rat at 5 mg/kg, iv; format: ADME, organism-based; set-up: dose 5 mg/kg, time infinity, route intravenous; conditions: in vivo
How it was run: (§2)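 Wistar rats, single intravenous dose of 5 mg·kg⁻¹, n=5; plasma concentration–time profile sampled, mean ± SD. Parameters (ke, t1/2, Tmax, Cmax, AUClast, AUC0–∞, Vz, CL, MRT) derived from the plasma curve.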

NCI-H460 [5] = experiment: Antitumor activity against human NCI-H460 cells xenografted in nude mouse assessed as tumor growth inhibition at 12 mg/kg, iv administered every 2 days for 21 days relative to vehicle-treated control; format: functional; conditions: read-out: TGI; how it was run: as §1
[6] = Half life in Wistar rat at 5 mg/kg, iv; format: ADME, organism-based; conditions: in vivo; how it was run: as §2
[7] = Tmax in Wistar rat at 5 mg/kg, iv; format: ADME, organism-based; conditions: in vivo; how it was run: as §2
[8] = Metabolic stability in rat liver microsomes assessed as esterase-mediated amide bond hydrolysis at 2 uM measured up to 150 mins by LC-MS/MS analysis; format: ADME; conditions: 2.5 h
[9] = Observed apparent volume of distribution in Wistar rat at 5 mg/kg, iv; format: ADME, organism-based; conditions: in vivo, read-out: Vz; how it was run: as §2
NCI-H460 [10] = experiment: Antitumor activity against human NCI-H460 cells xenografted in nude mouse assessed as tumor growth inhibition at 6 mg/kg, iv administered every 2 days for 21 days relative to vehicle-treated control; format: functional; conditions: read-out: TGI; how it was run: as §1
Mus musculus [11] = experiment: Toxicity in nude mouse xenografted with human NCI-H460 cells assessed as decrease in body weight at 3 to 12 mg/kg, iv administered every 2 days for 21 days; format: organism-based; conditions: in vivo
How it was run: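 Nude mice bearing NCI-H460 xenografts dosed intravenously at 3, 6 or 12 mg/kg every two days for 21 days (Q3D7). Body weights recorded over the dosing period; mean ± SD.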

NCI-H446 = experiment: Cytotoxicity against human NCI-H446 cells assessed as decrease in cell viability after 72 hrs by MTT assay; format: functional, cell-based; conditions: NCI-H446, 72 h
[12] = Cmax in Wistar rat at 5 mg/kg, iv; format: ADME, organism-based; set-up: dose 5 mg/kg, route intravenous; conditions: in vivo; how it was run: as §2
[13] = Drug uptake in tumor of nude mouse xenografted with human NCI-H460 cells at 3 mg/kg, iv administered every 2 days for 21 days; format: ADME, organism-based, Neoplasm; conditions: read-out: Drug uptake
How it was run: (§3)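 Nude mice bearing NCI-H460 xenografts given compound intravenously at 3, 6 or 12 mg/kg every two days for 21 days. Concentration in excised tumor tissue measured at end of treatment, expressed as ng/g.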

[14] = Observed clearance in Wistar rat at 5 mg/kg, iv; format: ADME, organism-based; conditions: in vivo; how it was run: as §2
[15] = Elimination rate constant in Wistar rat at 5 mg/kg, iv; format: ADME, organism-based; conditions: in vivo; how it was run: as §2
[16] = Drug uptake in tumor of nude mouse xenografted with human NCI-H460 cells at 12 mg/kg, iv administered every 2 days for 21 days; format: ADME, organism-based, Neoplasm; conditions: read-out: Drug uptake; how it was run: as §3
NCI-H460 [17] = experiment: Cytotoxicity against human NCI-H460 cells assessed as decrease in cell viability after 72 hrs by MTT assay; format: functional, cell-based; conditions: NCI-H460, 72 h
[18] = MRTlast in Wistar rat at 5 mg/kg, iv; format: ADME, organism-based; conditions: in vivo; how it was run: as §2
[19] = AUClast in Wistar rat at 5 mg/kg, iv; format: ADME, organism-based; set-up: dose 5 mg/kg, route intravenous, time 0 - last; conditions: in vivo; how it was run: as §2
[20] = Drug uptake in tumor of nude mouse xenografted with human NCI-H460 cells at 6 mg/kg, iv administered every 2 days for 21 days; format: ADME, organism-based, Neoplasm; conditions: read-out: Drug uptake; how it was run: as §3
[21] = Metabolic stability in rat plasma assessed as esterase-mediated amide bond hydrolysis at 1 uM measured up to 100 mins by LC-MS/MS analysis; format: ADME; conditions: isolated protein
NCI-H460 [22] = experiment: Antitumor activity against human NCI-H460 cells xenografted in iv dosed nude mouse assessed as tumor growth inhibition administered every 2 days for 21 days; format: functional, organism-based; conditions: tested as the 2H-labelled form; how it was run: as §1

Row | Compound | IC50 (Jurkat) [µM] | AUC(0-inf) [4] [µg·h/mL] | half-life [6] [min] | Tmax [7] [min] | Stability [8] | Vd [9] [L/kg] | IC50 (NCI-H446) [µM] | Cmax [12] [µg/mL] | clearance [14] [L/h/kg] | k el [15] [s⁻¹] | IC50 (NCI-H460 [17]) [µM] | MRT last [18] [min] | AUC(0-t) [19] [µg·h/mL] | Stability [21] | also measured
1 | CC(=O)O[C@@]12CO[C@@H]1C[C@H](O)[C@@]1(C)C(=O)[C@H](O)C3=C(C)[C@@H](OC(=O)[C@H](O)[C@@H](NC(=O)OC(C)(C)C)c4ccccc4)C[C@@](O)([C@@H](OC(=O)c4ccccc4)[C@H]21)C3(C)C [DOCETAXEL ANHYDROUS] |  |  |  |  |  |  |  |  |  |  |  |  |  |  | Activity (Mus musculus [1]): 18.3%; inhibition in vivo at 10 mg/kg (NCI-H460 [2]): 40%
2 | [2H]/C(c1nc[nH]c1C(C)(C)C)=c1/[nH]c(=O)/c(=C/c2ccccc2)[nH]c1=O | 0.0043 | 1.52 | 88.2 | 1.2 | Stable | 7.72 | 0.022 | 7.28 | 3.53 | 0.000139 | 0.0332 | 101 | 1.52 | Stable | inhibition in vivo at 3 mg/kg (NCI-H460 [3]): 28.8%; inhibition in vivo at 12 mg/kg (NCI-H460 [5]): 48%; inhibition in vivo at 6 mg/kg (NCI-H460 [10]): 44.8%; Activity (Mus musculus [11]): Non-Toxic; concentration at 21 days [13]: 316 ng/g; concentration at 21 days [16]: 2490 ng/g; concentration at 21 days [20]: 809 ng/g
3 | CC(C)(C)c1[nH]cnc1/C=c1\[nH]c(=O)/c(=C/c2ccccc2)[nH]c1=O [PLINABULIN] | 0.0033 | 0.723 | 67.8 | 1.2 | Stable | 11.4 | 0.0442 | 5.04 | 7.26 | 0.000189 | 0.0339 | 30 | 0.721 | Stable | TGI (NCI-H460 [22]): Dose-dependent effect
